Assay results taken from ChEMBL document CHEMBL1151765, “Rational design of substituted diarylureas: a scaffold for binding to G-quadruplex motifs” (J Med Chem, 2008).
Activity calls are given as the source filed them. The calls are words filed in the database; no cut-off is given here.

Assays:
[1] = Stabilization of d[AGAG3AG2GCGCTG3AG2AG3GCT] sequence of c-kit1 G-quadruplex DNA assessed as change in melting temperature at 1 uM by FRET assay
Procedure, shortened: (§1)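 Dual-labelled FAM/TAMRA oligos at 400nM in 60mM KCl potassium cacodylate buffer, pH 7.4, heated to 85 °C for 10 min, then cooled. Ligand added to 1µM; buffer alone as negative control. Excitation 450–495nm, emission read at 515–545nm every 0.5 °C from 30–100 °C. ΔTm is ligand Tm minus control Tm, from four experiments ± maximum sd; c-kit1 curves fitted to sigmoids.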

[2] = Stabilization of d[G3(T2AG3)3] sequence of F21T telomeric G-quadruplex DNA assessed as change in melting temperature at 1 uM by FRET assay
Procedure, shortened: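 Dual-labelled oligo (5′-FAM, 3′-TAMRA) at 400nM in FRET buffer (60mM KCl, K cacodylate, pH 7.4), heated to 85 °C for 10 min, cooled to room temperature. Ligand added from DMSO dilution. Excitation 450–495nm, emission 515–545nm, read every 0.5 °C from 30–100 °C. ΔTm from four experiments: averaged ligand Tm minus averaged buffer-control Tm, ± maximum sd.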

[3] = Stabilization of d[C3G3CG3CGCGAG3AG4AG2] sequence of c-kit2 G-quadruplex DNA assessed as change in melting temperature at 1 uM by FRET assay; procedure, shortened: as §1
[4] = Stabilization of d[(TA)2GC(TA)2T6(TA)2]GC(TA)2 sequence of duplex DNA assessed as change in melting temperature at 1 uM by FRET assay; procedure, shortened: as §1
MCF7 [5] = assay: Cytotoxicity against human MCF7 cells after 96 hrs by SRB assay; format: functional, cell-based; conditions: MCF7, 96 h
A549 [6] = assay: Cytotoxicity against human A549 cells after 96 hrs by SRB assay; format: functional, cell-based; conditions: A549, 96 h
[7] = Cytotoxicity against human WI38 cells after 96 hrs by SRB assay; format: cell-based; conditions: WI-38, 96 h
MCF7 [8] = assay: Selectivity ratio of IC50 for human MCF7 cells to IC50 for human WI38 cells
A549 [9] = assay: Selectivity ratio of IC50 for human A549 cells to IC50 for human WI38 cells
[10] = Stabilization of d[G3(T2AG3)3] sequence of F21T telomeric G-quadruplex DNA assessed as change in melting temperature at 1 uM by FRET assay relative to BRACO-19 in presence of calf thymus DNA
Procedure, shortened: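 F21T FRET melting with ligand at 1µM in the presence of calf thymus DNA competitor at increasing bp concentrations. Retained stabilization, from three experiments, normalized to the ligand's ΔTm with no competitor (100%) ± normalized sd.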

Homo sapiens = species: Homo sapiens; assay: Binding affinity to biotin-labeled human telomeric d[AG3(T2AG3)3] sequence by surface plasmon resonance analysis
Procedure, shortened: (§2)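 Streptavidin chip with 5′-biotinylated DNA immobilized to 350-400 RU; blank reference flow cell. Run in 10mM HEPES, 100mM KCl, 3mM EDTA, P20 surfactant, pH 7.3, 25°C. Ligand 1nM to 10µM (from 20mM DMSO stock) injected at 50µl/min for 5–10 min to steady state, then 10 min buffer dissociation; glycine pH 2.0 regeneration between cycles.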

[11] = Binding affinity to biotin-labeled d[CGA2T2CGTCTC2GA2T2CG] sequence of duplex DNA by surface plasmon resonance analysis; procedure, shortened: as §2
[12] = biological target: T1, Telomerase reverse transcriptase (Homo sapiens, UniProt O14746); assay: Inhibition of telomerase by TRAP-LIG assay
[13] = biological target: T1, Telomerase reverse transcriptase; assay: Inhibition of telomerase at 50 uM by TRAP-LIG assay relative to control
MCF7 [14] = assay: Cytotoxicity against human MCF7 cells assessed as population doubling at 3.50 uM after 1 week […] relative to control; format: functional
Procedure, shortened: (§3)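 MCF7 cells (1×10^5) treated with sub-cytotoxic ligand concentrations for 1 week, biweekly dosing. Cells counted by haemocytometer; population doublings n = (log Pn – log P0)/log2. Values normalized to vehicle control (100%) ± sd, two independent concentrations per ligand.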

MCF7 [15] = assay: Cytotoxicity against human MCF7 cells assessed as population doubling at 2 uM after 1 week […] relative to control; format: functional; procedure, shortened: as §3
MCF7 [16] = assay: Cytotoxicity against human MCF7 cells assessed as cell senescence at 3.5 uM after 1 week by beta-galactosidase assay; format: functional
MCF7 [17] = assay: Cytotoxicity against human MCF7 cells assessed as cell senescence at 2 uM after 1 week by beta-galactosidase assay; format: functional
[18] = Binding affinity to biotin-labeled d[(AG3)2CGCTG3AG2AG3] sequence of c-kit1 G-quadruplex DNA by surface plasmon resonance analysis; procedure, shortened: as §2
[19] = Binding affinity to biotin-labeled d[(CG3)2CGCGAG3AG4] sequence of c-kit2 G-quadruplex DNA by surface plasmon resonance analysis; procedure, shortened: as §2
[20] = Binding affinity to biotin-labeled d[(AG3TG4)2A] sequence of c-myc G-quadruplex DNA by surface plasmon resonance analysis; procedure, shortened: as §2
[21] = Selectivity ratio of equilibrium binding constant K for human telomeric d[AG3(T2AG3)3] sequence to equilibrium binding constant K for d[CGA2T2CGTCTC2GA2T2CG] sequence of duplex DNA
[22] = Selectivity ratio of equilibrium binding constant K for d[(AG3)2CGCTG3AG2AG3] sequence of c-kit1 G-quadruplex DNA to equilibrium binding constant K for d[CGA2T2CGTCTC2GA2T2CG] sequence of duplex DNA
[23] = Selectivity ratio of equilibrium binding constant K for d[(CG3)2CGCGAG3AG4] sequence of c-kit2 G-quadruplex DNA to equilibrium binding constant K for d[CGA2T2CGTCTC2GA2T2CG] sequence of duplex DNA
[24] = Selectivity ratio of equilibrium binding constant K for d[(AG3TG4)2A] sequence of c-myc G-quadruplex DNA to equilibrium binding constant K for d[CGA2T2CGTCTC2GA2T2CG] sequence of duplex DNA
MCF7 [25] = assay: Cytotoxicity against human MCF7 cells assessed as population doubling at 5 uM after 1 week […] relative to control; format: functional; procedure, shortened: as §3
MCF7 [26] = assay: Cytotoxicity against human MCF7 cells assessed as population doubling at 10 uM after 1 week […] relative to control; format: functional; procedure, shortened: as §3
MCF7 [27] = assay: Cytotoxicity against human MCF7 cells assessed as cell senescence at 5 uM after 1 week by beta-galactosidase assay; format: functional
MCF7 [28] = assay: Cytotoxicity against human MCF7 cells assessed as cell senescence at 10 uM after 1 week by beta-galactosidase assay; format: functional

T1 sequence (O14746 whole entry): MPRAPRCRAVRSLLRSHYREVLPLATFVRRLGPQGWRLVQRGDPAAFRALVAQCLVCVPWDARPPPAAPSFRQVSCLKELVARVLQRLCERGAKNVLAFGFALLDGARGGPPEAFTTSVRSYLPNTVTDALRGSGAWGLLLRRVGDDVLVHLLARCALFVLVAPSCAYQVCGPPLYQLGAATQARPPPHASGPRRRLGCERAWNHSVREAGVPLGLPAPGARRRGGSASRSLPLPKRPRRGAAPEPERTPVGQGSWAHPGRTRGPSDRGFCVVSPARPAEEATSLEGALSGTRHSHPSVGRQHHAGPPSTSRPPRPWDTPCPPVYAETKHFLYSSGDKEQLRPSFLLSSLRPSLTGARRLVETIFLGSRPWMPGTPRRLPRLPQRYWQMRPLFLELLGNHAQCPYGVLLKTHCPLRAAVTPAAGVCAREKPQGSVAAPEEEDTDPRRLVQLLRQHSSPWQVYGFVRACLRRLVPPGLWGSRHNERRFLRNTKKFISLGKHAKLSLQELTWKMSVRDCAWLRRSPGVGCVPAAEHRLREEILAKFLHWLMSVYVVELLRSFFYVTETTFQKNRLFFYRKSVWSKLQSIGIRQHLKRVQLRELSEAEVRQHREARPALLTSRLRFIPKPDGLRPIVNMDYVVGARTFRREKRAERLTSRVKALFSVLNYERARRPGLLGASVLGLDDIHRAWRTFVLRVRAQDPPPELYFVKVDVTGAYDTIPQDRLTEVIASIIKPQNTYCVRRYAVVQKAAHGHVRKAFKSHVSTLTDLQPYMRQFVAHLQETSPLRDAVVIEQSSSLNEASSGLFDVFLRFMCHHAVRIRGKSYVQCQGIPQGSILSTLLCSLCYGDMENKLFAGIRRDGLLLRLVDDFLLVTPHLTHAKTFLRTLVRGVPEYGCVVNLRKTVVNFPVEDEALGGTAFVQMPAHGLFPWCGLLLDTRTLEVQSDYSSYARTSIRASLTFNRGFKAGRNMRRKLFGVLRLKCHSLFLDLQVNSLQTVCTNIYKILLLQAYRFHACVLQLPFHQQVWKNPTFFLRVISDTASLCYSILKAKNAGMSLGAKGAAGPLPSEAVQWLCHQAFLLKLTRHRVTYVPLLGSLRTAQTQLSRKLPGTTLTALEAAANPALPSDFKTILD

Compound	change in melting temperature (ΔTm) [1]	change in melting temperature (ΔTm) [2]	change in melting temperature (ΔTm) [3]	change in melting temperature (ΔTm) [4]	IC50 (MCF7 [5])	IC50 (A549 [6])	IC50 [7]	Ratio IC50 (MCF7 [8])	Ratio IC50 (A549 [9])	Activity [10]	also measured
O=C(CN1CCCC1)Nc1cccc(NC(=O)c2ccc(NC(=O)Nc3ccc(C(=O)Nc4cccc(NC(=O)CN5CCCC5)c4)cc3)cc2)c1	0.7 °C	1.8 °C	2 °C	2.5 °C	> 50 µM	> 50 µM	> 50 µM	1	1		
O=C(CCN1CCCC1)Nc1cccc(NC(=O)c2cccc(NC(=O)Nc3cccc(C(=O)Nc4cccc(NC(=O)CCN5CCCC5)c4)c3)c2)c1	6.7 °C	14.1 °C	15.3 °C	2.8 °C	14.4 µM	> 50 µM	19.5 µM		0.4	Active	
O=C(CCCN1CCCC1)Nc1cc(NC(=O)Nc2cc(NC(=O)CCCN3CCCC3)cc(C(=O)Nc3ccccc3)c2)cc(C(=O)Nc2ccccc2)c1	6.3 °C	12.3 °C	11.7 °C	0.5 °C	24.2 µM	30.6 µM	11 µM		0.4	Active	
CN(C)c1ccc(Nc2c3ccc(NC(=O)CCN4CCCC4)cc3nc3cc(NC(=O)CCN4CCCC4)ccc23)cc1	20.1 °C	25.9 °C	25.3 °C	11.2 °C			10.7 µM	4.3	4.5	Active	KA (Homo sapiens): 31 ×10⁶ /M; KA [11]: 0.5 ×10⁶ /M; EC50 [12]: 6.3 µM; Activity [13]: inactive
O=C(CCN1CCOCC1)Nc1ccc(NC(=O)c2cccc(NC(=O)Nc3cccc(C(=O)Nc4ccc(NC(=O)CCN5CCOCC5)cc4)c3)c2)cc1		1 °C	1.3 °C	0.2 °C	40.6 µM	> 50 µM	> 50 µM				
O=C(CCCN1CCCC1)Nc1cccc(NC(=O)c2cccc(NC(=O)Nc3cccc(C(=O)Nc4cccc(NC(=O)CCCN5CCCC5)c4)c3)c2)c1	7.8 °C	13.6 °C	16.3 °C		49.6 µM	> 50 µM	26.4 µM		0.5	Active	
C[n+]1ccc(-c2c3nc(c(-c4cc[n+](C)cc4)c4ccc([nH]4)c(-c4cc[n+](C)cc4)c4ccc([nH]4)c(-c4cc[n+](C)cc4)c4nc2C=C4)C=C3)cc1											Activity [13]: inactive
O=C(CCN1CCCCC1)Nc1ccc(NC(=O)c2cccc(NC(=O)Nc3cccc(C(=O)Nc4ccc(NC(=O)CCN5CCCCC5)cc4)c3)c2)cc1	7 °C	5.2 °C	7.1 °C	0.1 °C	5.1 µM	> 50 µM	> 50 µM		1	Active	Activity (MCF7 [14]): 84.3%; Activity (MCF7 [15]): 89.2%; Activity (MCF7 [16]): 1.33%; Activity (MCF7 [17]): 1.29%
O=C(CN1CCCC1)Nc1cccc(NC(=O)c2cccc(NC(=O)Nc3cccc(C(=O)Nc4cccc(NC(=O)CN5CCCC5)c4)c3)c2)c1	3.4 °C	6.8 °C	10.5 °C	0.3 °C	34.1 µM	> 50 µM	22.8 µM		0.5	Active	
O=C(CN1CCCC1)Nc1cc(NC(=O)Nc2cc(NC(=O)CN3CCCC3)cc(C(=O)Nc3ccccc3)c2)cc(C(=O)Nc2ccccc2)c1	5.3 °C	13.6 °C	8.7 °C		21.9 µM	> 50 µM	13.8 µM	0.6	0.3	Active	
O=C(CCN1CCCC1)Nc1cc(NC(=O)Nc2cc(NC(=O)CCN3CCCC3)cc(C(=O)Nc3ccccc3)c2)cc(C(=O)Nc2ccccc2)c1	4.9 °C	13.3 °C	12.9 °C		32.4 µM	41.5 µM	16.2 µM	0.5	0.4	Active	
O=C(CN1CCCC1)Nc1ccc(NC(=O)c2ccc(NC(=O)Nc3ccc(C(=O)Nc4ccc(NC(=O)CN5CCCC5)cc4)cc3)cc2)cc1					> 25 µM	> 25 µM	> 25 µM		1		
C[n+]1ccc(-c2c3nc(c(-c4cc[n+](C)cc4)c4ccc([nH]4)c(-c4cc[n+](C)cc4)c4nc(c(-c5cc[n+](C)cc5)c5ccc2[nH]5)C=C4)C=C3)cc1 [TMPYP4 CHLORIDE]											EC50 [12]: 8.9 µM
O=C(CCCN1CCCC1)Nc1cccc(NC(=O)c2ccc(NC(=O)Nc3ccc(C(=O)Nc4cccc(NC(=O)CCCN5CCCC5)c4)cc3)cc2)c1		3.3 °C	6.5 °C	5.5 °C	19.5 µM	19.4 µM	> 25 µM	1.3	1.3		
O=C(CN1CCCC1)Nc1ccc(NC(=O)c2cccc(NC(=O)Nc3cccc(C(=O)Nc4ccc(NC(=O)CN5CCCC5)cc4)c3)c2)cc1	3.6 °C	7.9 °C	11.3 °C		14.4 µM	> 50 µM	16.4 µM		0.3	Active	KA (Homo sapiens): 1.4 ×10⁶ /M; KA [18]: 2.1 ×10⁶ /M; KA [19]: 5.1 ×10⁶ /M; KA [20]: 14 ×10⁶ /M; KA [11]: < 1 ×10³ /M; Selectivity ratio [21]: > 400; Selectivity ratio [22]: > 400; Selectivity ratio [23]: > 400; Selectivity ratio [24]: > 400; EC50 [12]: > 50 µM; inhibition [13]: 21%; Activity (MCF7 [25]): 92.2%; Activity (MCF7 [26]): 73.1%; Activity (MCF7 [27]): 1%; Activity (MCF7 [28]): 1.7%
CN(C)CCC(=O)Nc1ccc(NC(=O)c2cccc(NC(=O)Nc3cccc(C(=O)Nc4ccc(NC(=O)CCN(C)C)cc4)c3)c2)cc1	2.9 °C	12.3 °C	13.6 °C	0.1 °C	12.2 µM	> 50 µM	> 50 µM		1	Active	
